# TAAR1 ag – agonists of human TAAR1. Q96RJ0. CHO RD-HGA16 TAAR1, Fluo-8 calcium fluorescence; vehicle wells 0%, saturating PEA agonist 100%. activation, % at 3 µM. 360,000 compounds, 0.99% hits. AID 624467;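 active = activation above the mean activation of all test compounds in the run plus 3 SD, cut at about 38% in these data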
# Target sequence (Q96RJ0 whole entry, looked up): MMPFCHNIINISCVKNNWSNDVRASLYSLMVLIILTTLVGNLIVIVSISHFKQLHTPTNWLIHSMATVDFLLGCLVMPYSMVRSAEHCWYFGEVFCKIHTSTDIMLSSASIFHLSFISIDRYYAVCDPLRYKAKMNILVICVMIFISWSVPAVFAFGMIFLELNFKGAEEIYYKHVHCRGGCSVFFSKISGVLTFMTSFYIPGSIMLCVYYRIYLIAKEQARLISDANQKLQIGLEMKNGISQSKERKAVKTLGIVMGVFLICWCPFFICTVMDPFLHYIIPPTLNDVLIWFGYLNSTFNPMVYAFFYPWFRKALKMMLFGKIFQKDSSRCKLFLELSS
#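 Test system: RD-HGA16 (CHO) cells co-expressing Gα16 and hTAAR1 | Doses: Single dose, 3 µM | Schedule: 17-24 h seeding, 75 min 37 °C dye, 30 min RT | Evaluation: % activation from peak over basal fluorescence ratio, DMSO-to-PEA scaled | Technique: Kinetic Fluo-8 calcium fluorescence | Benchmarks: Low control DMSO, high control PEA (EC100)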
# TAAR1 antagonist – human TAAR1 antagonism. CHO RD-HGA16 TAAR1, Fluo-8 calcium fluorescence, antagonist. inhibition, % at 3 µM. 360,000 compounds, 1.5% hits;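 active = inhibition above a per-plate cutoff, the mean inhibition of test compounds on that plate plus 3 SD, cut at about 49% in these data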;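 also: 0% = DMSO plus EC80 beta-PEA response and 100% = DMSO alone without agonist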
#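 Assay system: CHO-derived RD-HGA16 cells stably expressing human TAAR1 plus Gα16. Timing: 140 s kinetic read after compound, 140 s after agonist. Technique: kinetic Fluo-8 calcium fluorescence measurement. Measure: % inhibition of agonist calcium response.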
# GPR7 antagonist – blocks human GPR7 receptor signaling. inhibition, % at 4.4 µM. AID 1861. P48145. 290,000 compounds, 1.1% hits. GPR7-expressing cells, fluorescence antagonist assay; in the data active = inhibition above about 16%, passing the limit was not always enough;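 also: cells stimulated with the agonist NPW; 0% = agonist with vehicle and 100% = vehicle without agonist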
# Target sequence (P48145 whole entry, looked up): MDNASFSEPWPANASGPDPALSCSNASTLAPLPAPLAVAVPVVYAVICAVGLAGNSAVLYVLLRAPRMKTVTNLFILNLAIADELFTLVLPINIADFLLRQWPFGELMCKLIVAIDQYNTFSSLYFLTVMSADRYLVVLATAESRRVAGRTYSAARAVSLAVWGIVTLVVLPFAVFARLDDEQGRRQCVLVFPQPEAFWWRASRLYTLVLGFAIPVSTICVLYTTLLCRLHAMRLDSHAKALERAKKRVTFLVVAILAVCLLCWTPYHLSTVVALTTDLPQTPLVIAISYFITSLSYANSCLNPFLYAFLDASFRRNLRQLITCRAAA
# CHO parental Ca – signal in parental CHO cells, OX1R antagonist counter-screen; 330,000 compounds, 0.63% hits; inhibition, % at 5.6 µM; parental CHO-K1, ATP-induced calcium, Fluo-8 fluorescence; AID 463079;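 active = inhibition above that plate's mean sample inhibition plus 3 SD, cut at about 26% in these data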;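 also: 0% = ATP-challenged DMSO wells and 100% = DMSO wells without ATP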
#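 Material – parental CHO cells · Reagent – ATP stimulus · Compound – single nominal dose of 5.6 µM per compound · Detection – Fluo-8 fluorescence · Read-out basis – percent inhibition of calcium signal · Controls – ATP-challenged DMSO wells low, unchallenged DMSO wells high · Repeats – no replicates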
# OX1R antag-1 – blocks the human orexin 1 receptor. O43613. CHO/OX1R cells, Fluo-8 calcium fluorescence, orexin A. inhibition, % at 5 µM. 330,000 compounds, 0.43% hits;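 active = inhibition above its plate's threshold, mean inhibition of all tested compounds on the plate plus 3 SD, cut at about 37% in these data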;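 also: 0% = orexin A challenge wells and 100% = SB-334867-A antagonist wells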
# OX1R antag-2 – OX1R (human) antagonism. O43613. 330,000 compounds, 1.8% hits. inhibition, % at 6.6 µM. OX1R-expressing cells, FRET antagonist read-out. AID 485270; in the data active = inhibition mostly above about 38%, no sharp cut-off; inactive = mostly below about 40%;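 also: 0% = agonist challenge alone and 100% = reference antagonist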
# nonsel antag count – counter-screen for TAAR1 antagonists: nonselective antagonists; shares compounds with TAAR1 antagonist; counterscreen cell line, calcium fluorescence, antagonist mode; inhibition, % at 3 µM; 2,400 compounds, 77% hits; in the data active = inhibition above about 22%;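 also: CHO-Ga16 host cells stimulated with ATP at an EC80 level; 0% = agonist EC80 plus vehicle and 100% = vehicle without agonist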
# TAAR1 antag conf – human TAAR1 antagonism, confirmed; shares compounds with TAAR1 antagonist; TAAR1-expressing cells, fluorescence antagonist read-out; inhibition, % at 3 µM; 2,400 compounds, 40% hits; AID 651785; in the data active = inhibition above about 49%;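 also: CHO-Ga16 host cells challenged with agonist PEA near its EC80; 0% = agonist at EC80 plus vehicle and 100% = vehicle with no agonist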
# Ga16 ag counter – nonselective Ga16 agonism, counter-screen | shares compounds with TAAR1 antagonist | Ga16-expressing cells, calcium fluorescence, agonist counterscreen | activation, % at 3 µM | 2,400 compounds, 18% hits | AID 651953; in the data active = activation above about 12%;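 also: 0% = vehicle wells and 100% = saturating stimulus response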
# TAAR1 ag counter – TAAR1 agonism, antagonist counter-screen; shares compounds with TAAR1 antagonist; hTAAR1 cell line, fluorescence activation, agonist mode; activation, % at 3 µM; 2,400 compounds, 2% hits; AID 651955; in the data active = activation above about 37%;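 also: CHO cells stably expressing TAAR1 with calcium dye readout; 0% = DMSO vehicle and 100% = full agonist response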
# Active calls of the source: *; / = not tested or not shown; ! = not active in a repeat. This is a sample that favours compounds with a hit; in the whole collection about 4.6% have one here.
SMILES,TAAR1 ag,TAAR1 antagonist,GPR7 antagonist,CHO parental Ca,OX1R antag-1,OX1R antag-2,nonsel antag count,TAAR1 antag conf,Ga16 ag counter,TAAR1 ag counter
CCN(CC(=O)Nc1cc(Cl)ccc1C)C(=O)C1CCN(c2ncnc3sc(C)c(C)c23)CC1,14,83*,/,/,/,/,34*,54*,9,6
O=C(OCC(=O)N1CCN(C(=O)c2ccco2)CC1)c1cc(-c2ccccc2)nc2ccccc12,8,57*,-5,-37,-23,33,26*,36,6,0
CCN(C(=O)Cn1cc(C(=O)C(=O)N2CCOCC2)c2ccccc21)c1ccccc1,2,-7,5,-16,-13,15,/,/,/,/
O=C(C[C@H]1C[C@H](C(=O)N2CCOCC2)[C@@]2(CCC3CCCC3)c3[nH]c4cc(-c5ccco5)ccc4c3CCN2C1=O)NCc1ccco1,0,-17,/,-14,1,2,/,/,/,/
O=C(Nc1nc(-c2ccc3ccccc3c2)cs1)C1CCN(S(=O)(=O)c2cccs2)CC1,0,104*,8,-11,-15,15,15,3,3,4
CC[N+](CC)(CC)CCOc1ccc(/C=C/c2ccccc2)cc1,15,-2,/,3,1,13,/,/,/,/
O=C(Cc1ccc(Cl)cc1)Nc1cccc(-c2nnc(-c3ccco3)o2)c1,18,62*,1,-3,-18,16,27*,40,11,11
Nc1c(C(=O)OCC2CCCO2)c2nc3ccccc3nc2n1-c1ccc2c(c1)OCCO2 (centres undefined),8,52*,-7,-19,-4,27,30*,39,7,8
Cc1cc(S(=O)(=O)N2CCOCC2)c(C)s1,0,-2,4,4,-12,12,/,/,/,/
COc1ccccc1NC(=O)c1ccccc1C(=O)Nc1ccccc1OC,2,22,-11,-14,-21,22,/,/,/,/
C=CC[C@H](CC(=O)N(CCO)Cc1ccccc1)C(=O)NCCOC(=O)[C@@H](CC=C)Cc1ccc(F)cc1,9,17,/,-12,4,17,/,/,/,/
Cc1ccc(CNC(=O)c2cc(-c3ccccc3C)nn2CC2CC(c3cccnc3)=NO2)cc1 (centres undefined),12,64*,/,-11,-16,-1,26*,34,5,10
Cc1cc(C)n(-c2ccc(C(=O)Nc3ccc(C)c(S(=O)(=O)N4CCOCC4)c3)cc2)n1,17,78*,2,-7,-12,25,41*,55*,14*,16
Cc1ccc(C2/C(=C(\O)c3ccc4c(c3)OCCO4)C(=O)C(=O)N2Cc2cccnc2)cc1 (centres undefined),4,-24,-7,-10,-6,19,/,/,/,/
C=CCC[C@@H](Cc1ccc(F)cc1)C(=O)OC[C@H](C)NC(=O)[C@H](CC=C)CC(=O)N(CCO)Cc1ccccc1,15,71*,/,-8,31,14,27*,40,5,2
Cc1ccc(NS(=O)(=O)c2ccc3c(c2)CCC(=O)N3)cc1C,3,103*!,-5,10,-19,22,5,7,2,5
Cc1nn(-c2ccccc2)c(C)c1NC(=O)COC(=O)[C@@H](NC(=O)c1ccccc1)C(C)C,1,0,/,-20,-23,16,/,/,/,/
CCc1nnc(NC(=O)C2Cc3ccccc3CN2S(=O)(=O)CC)s1 (centres undefined),0,10,-1,-5,-37,19,/,/,/,/
Cc1cc(C)cc(NC(=O)C2CCCCN2S(=O)(=O)c2ccccc2)c1 (centres undefined),-2,-8,/,/,/,/,/,/,/,/
COc1cccc(/C=N/Nc2ccnc(=O)[nH]2)c1O,2,-4,-14,-2,-4,10,/,/,/,/
CCOC(=O)Cc1ccc(Nc2nc(NCc3cccs3)nc3ccsc23)cc1,6,76*,/,/,/,/,42*,45,5,-1
O=C(CNC(=O)c1nc[nH]c1C(=O)NCc1ccccc1)OCc1ccccc1,16,67*,-6,-18,-19,37,37*,57*,5,7
N#CCc1ccccc1C(=O)OCC(=O)N(Cc1ccccc1)Cc1ccccc1,14,64*,/,0,5,0,29*,51*,6,4
COc1ccc2c(c1)[C@@]1(OCCC=C[C@H]1C)C(=O)N2Cc1ccc(F)cc1,1,-11,/,/,/,/,/,/,/,/
Cc1ccccc1OCC(=O)N=Nc1c(O)n(C)c2ccccc12,6,54*,-12,-17,-15,25,27*,46,6,9
SMILES,TAAR1 ag,TAAR1 antagonist,GPR7 antagonist,CHO parental Ca,OX1R antag-1,OX1R antag-2,nonsel antag count,TAAR1 antag conf,Ga16 ag counter,TAAR1 ag counter
COc1ccc(CC(=O)Nc2cccc(-c3nnc(-c4ccc(C)cc4)o3)c2)cc1OC,24,82*,-9,-9,-30,26,53*,69*,17*,15
COC(=O)c1ccc(S(=O)(=O)N(Cc2ccccc2)Cc2ccccc2)n1C,0,102*,-12,-19,-32,9,12,10,0,-2
COC(=O)C1=C(C)N=C2SCCC(=O)N2C1c1ccc(OC(=O)c2ccco2)cc1 (centres undefined),11,-16,9,/,/,/,/,/,/,/
CCOC(=O)[C@]12CCCC=C1N(Cc1ccco1)C(=O)[C@H](CC(=O)N1CCOCC1)C2,-1,10,/,/,/,/,/,/,/,/
CC1CCN(C(=O)c2[nH]cnc2C(=O)N(C)CCO)CC1,4,-7,/,/,/,/,/,/,/,/
Nc1nc2c(C(=O)N3CCCC3)nnn2c2ccccc12,-1,-17,/,/,/,/,/,/,/,/
O=C(COC(=O)/C=C/c1ccc(C(F)(F)F)cc1)NCc1ccco1,1,-36,-19,1,-15,4,/,/,/,/

# Screens (PubChem BioAssay)
